# Assay outcomes from PubChem BioAssay.
# Compounds with a hit are over-represented: about 2.4% of the library has one in this group of screens.
# Neddyl block: blocks human cullin neddylation | 360,000 tested, 0.58% active | inhibition, % at 25 µM | TR-FRET cullin neddylation, biochemical; in the data active = inhibition above about 36%
# CSN inh: blocks human CSN-mediated cullin deneddylation; Q92905; inhibition, % at 12.5 µM; Purified CSN, SCF-Nedd8-OG deneddylation, fluorescence polarization; 360,000 tested, 0.38% active; AID 651999;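 active = pattern-corrected inhibition above about 35%, with an unprinted fluorescence ratio check between 0.5 and 1.5, limit read from the data, passing the limit was not always enough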;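 also: 0% = enzyme with substrate and 100% = substrate without enzyme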
#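 Assay system: Purified human Csn5 enzyme expressed in HEK293T cells | Amount: Enzyme 0.24 nM | Measured by: Fluorescence polarization readout | Medium: Tris/NaCl/DTT buffer, pH 7.5 | Compound dosing: One concentration, 12.5 µM, 0.25% DMSO | Times: 90 min incubation of compound, enzyme and substrate at room temperature | Control set: no-enzyme wells high, enzyme-with-substrate wells low | Read-out: % inhibition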
# HNF4A DNA FP: change in binding of human HNF4 alpha to DNA. P41235. HNF4a-FITC DNA binding, fluorescence polarization, 1 h. AID 1224865. 360,000 tested, 0.3% active. activity change, % at 10 µM; in the data active = activity change above about 30%, passing the limit was not always enough
# Target sequence (P41235 whole entry, looked up): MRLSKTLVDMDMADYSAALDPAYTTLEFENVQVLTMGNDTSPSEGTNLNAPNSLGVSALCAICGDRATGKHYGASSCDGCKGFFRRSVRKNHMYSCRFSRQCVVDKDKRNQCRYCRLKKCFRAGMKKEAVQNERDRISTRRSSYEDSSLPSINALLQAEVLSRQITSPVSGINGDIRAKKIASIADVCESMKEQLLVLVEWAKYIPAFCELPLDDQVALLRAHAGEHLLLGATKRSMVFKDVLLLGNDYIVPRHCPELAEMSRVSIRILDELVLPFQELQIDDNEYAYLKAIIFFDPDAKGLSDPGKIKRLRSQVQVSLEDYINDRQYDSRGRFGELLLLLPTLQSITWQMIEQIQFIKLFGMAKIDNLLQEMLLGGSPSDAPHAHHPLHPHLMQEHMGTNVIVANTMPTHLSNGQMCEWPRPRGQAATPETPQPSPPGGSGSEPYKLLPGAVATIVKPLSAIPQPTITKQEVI
# Rin1 Abl inh: blocks binding of human Rin1 to Abl; inhibition, % at 7.35 µM; 360,000 tested, 0.4% active; AID 588664; TR-FRET Rin1/Abl binding, biochemical; in the data active = inhibition above about 5%, passing the limit was not always enough
# Rpn11 block: inhibitors of human proteasome Rpn11; 360,000 tested, 0.59% active; inhibition, % at 20 µM; human 26S proteasome, Ub4-pepOG fluorescence polarization; 20S core pre-blocked with epoxomicin; AID 588493;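 active = inhibition at 20 µM, scaled to each plate's controls, above about 33%, limit read from the data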
# TPT1 inhibitor: inhibitors of Candida albicans tRNA 2'-phosphotransferase TPT1 | recombinant caTPT1, FP RNA substrate dephosphorylation | inhibition, % at 5 µM | 300,000 tested, 0.81% active;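 active = inhibition above the mean of all tested compounds plus 3 SD, set per screening campaign, cut at about 24% in these data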;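 also: plate controls were DMSO alone for no effect and ferristatin control at 100 nM for full effect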
# Neddyl inh conf: cullin neddylation inhibition, confirmation | shares compounds with Neddyl block | TR-FRET cullin neddylation biochemical assay | calls only at 25 µM | 1,800 tested, 13% active | AID 652217; in the data active = inhibition above about 40%;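 also: neddylation substrate is the cullin 1 ring ligase complex with SKP2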
# * marks the source's active call; other numbers are inactive results; i = inactive; / = no result given; + = active, no number.
SMILES,Neddyl block,CSN inh,HNF4A DNA FP,Rin1 Abl inh,Rpn11 block,TPT1 inhibitor,Neddyl inh conf
CC(=O)c1ccc2ccccc2c1OC(=O)c1ccncc1,10,-4,-6,-5,-6,/,/
Clc1ccc(/C=C/c2nc(Cl)c(-c3ccc(Cl)cc3)c(Cl)n2)cc1,41*,-9,-1,1,1,1,i
Clc1ccc(C2=Nn3c(nnc3-c3cccnc3)SC2)s1,-33,0,1,-9,16,4,/
CCC1S/C(=C(\C#N)C(N)=O)N(c2ccc(F)cc2)C1=O (stereo not drawn),1,2,1,1,-5,-2,/
CC(=O)c1nn(-c2cccc(Br)c2)cc1C(=O)c1ccco1,3,0,-4,1,5,3,/
CC(C)C(=O)N1CCC(n2nccc2NC(=O)CCc2ccccc2)CC1,2,2,5,0,-2,0,/
COC(=O)C(=Cc1ccc(-c2ccsc2C(=O)OC)o1)C(=O)OC,/,4,1,-1,4,-1,/
O=C1Cc2ccccc2C(=O)N1,36,35*,3,/,/,/,/
CC1(C)OC(c2ccccc2)=C/C(=C/C=C2C(=O)c3ccccc3C2=O)O1,-13,29,84*,4,25,-5,/
CCn1nc(NC(=O)C(C)C)c2cc3ccc(C)cc3nc21,39*,0,3,0,-6,2,i
Cc1onc(-c2ccc(Cl)cc2)c1-c1ccnc(SCC(=O)Nc2ccc(C(C)C)cc2)n1,-5,-5,-9,-1,7,-3,/
C#CCCOC(=O)N1C2=NC(C(=O)OC)=C(C(=O)OC)[C@@H]3N(CC=C)c4ccccc4[C@]23C[C@H]1C(=O)OC,-6,-6,5,2,-3,0,/
O=C1C(=O)c2ccccc2C(O)=C1c1ccccc1F,-48,-1,-2,-7,-2,-5,/
CCCCN(C(=O)c1cccc(S(=O)(=O)N(CC)c2ccccc2)c1)c1c(N)n(CCCC)c(=O)[nH]c1=O,9,-1,1,5,5,/,/
C=CCn1c(SCc2ccc3c(c2)OCO3)nc2scc(-c3ccco3)c2c1=O,7,57*,-24,-1,21,0,/
N#Cc1ccccc1OCC(=O)NC1CCCCCC1,7,2,-1,-1,-2,/,/
Cc1nnc(NC(=O)c2sc3nc(-c4cccs4)cc(C(F)(F)F)c3c2N)s1,27,106*,68,0,/,47*,/
CCCCCCCC(=O)N/N=C(\C)c1ccc(O)cc1O,42*,-3,2,-4,-9,0,i
S=C(Nc1ccc2nsnc2c1)N1CCCCCC1,40*,16,-10,2,-29,-38,i
S=c1[nH]ncn1/N=C/c1ccccc1,0,1,44*,0,32,-4,/
COc1ccc(/C(C)=N/NC(=O)c2ccc(CSc3cccc4cccnc34)cc2)cc1OC,46*,3,0,-4,-4,0,i
CCCOc1ccc(C(=O)NNC(=S)NC(=O)c2ccco2)cc1,59*,1,-2,-1,10,1,/
COc1ccc(NC(=O)C2Cc3c(-c4ccccc4)ccnc3O2)cc1OC (stereo not drawn),5,4,2,-1,4,/,/
O=C(Nc1ccccc1)c1cccc(C(=O)Nc2ccccc2)n1,51*,-1,-1,2,3,0,i
CC(C)[C@H](NS(=O)(=O)c1cccc(C(F)(F)F)c1)C(=O)OCC(N)=O,-1,-5,-1,1,-2,-2,/
SMILES,Neddyl block,CSN inh,HNF4A DNA FP,Rin1 Abl inh,Rpn11 block,TPT1 inhibitor,Neddyl inh conf
COc1ccc(CCNC(=O)CCNC(=O)N2CC(=O)Nc3ccccc32)cc1,-2,2,-2,-1,2,-1,/
CCN(CC)CCNC(=O)c1nn(-c2ccc(C)cc2)c(=O)c2c1c1ccccc1n2C,43*,1,3,0,-6,4,i
COC(=O)c1cc(C(=O)OCC(=O)c2ccc3c(c2)NC(=O)CO3)cc([N+](=O)[O-])c1,-20,70*,6,0,-1,/,/
CCOC(=O)[C@H]1[C@H]2COc3cc(OC)ccc3[C@@H]2N2C(=O)N(c3cccc(Cl)c3)C(=O)[C@@]12C,-7,1,1,0,-5,0,/
O=C(O)CCc1ccc(-c2cccs2)n1CC1CCCO1 (stereo not drawn),49*,1,6,-3,5,1,i
O=S(=O)(c1ccc(Cl)cc1)N1c2ccccc2Oc2nc3ccccc3nc21,41*,7,3,1,13,5,i
Nc1ccc(C(=O)N/N=C/c2cn(Cc3ccc(F)cc3)c3ccccc23)cc1,35,-4,-2,3,-8,/,/
COCCCn1c(=O)c2sccc2n2c(CCCC(=O)NCc3ccc(F)cc3)nnc12,42*,5,0,5,0,-1,i
COc1ccc(C(CNC(=O)c2cc(S(=O)(=O)N3CCCC3)ccc2Cl)N2CCCC2)cc1 (stereo not drawn),-25,3,4,3,1,/,/
COC(=O)C1CCCCN1C(=O)c1cc(COc2cccc3cnccc23)on1 (stereo not drawn),47*,1,3,1,-11,1,/
O=C(CCCc1nc(-c2ccc(Cl)cc2)no1)NC1CCCC1,3,-2,-2,-1,-4,4,/
CCCc1cc(=O)oc2c(C)c(OCC(=O)N3CCC[C@@H]3C(=O)O)ccc12,46*,-1,-7,-3,-1,-3,i
CCOC(=O)c1cc2c(OC)c(OC)ccc2c2[nH]cc(C#N)c(=O)c12,/,0,6,3,0,/,/
COc1cc(NC(=O)CSc2nc3ccccc3n2-c2ccccc2)c(C)cc1[N+](=O)[O-],43*,-1,0,-3,4,-2,i
Cc1ccc(NC(=O)CC2(CC(=O)O)CCCC2)cc1,1,-3,2,-2,-2,-1,/
CCOC(=O)C1CCN(C(=O)NS(=O)(=O)c2ccc(C)cc2)CC1,-5,2,0,1,-3,-4,/
Nc1nc2c(c(=O)[nH]1)CN(Cc1ccccc1)CC2,40*,4,-2,1,-8,2,i
N=c1c(C(=O)NCc2ccco2)cc2c(=O)n3ccccc3nc2n1Cc1ccc(Cl)cc1,55*,1,0,-5,32,21,i
O=C(Oc1ccccc1C(=O)Nc1ccccc1)c1ccc(Br)c([N+](=O)[O-])c1,20,12,-4,-3,4,-3,/
COc1ccccc1Cc1c(C2CCCCC2)nc2ccc(Cl)cn12,11,60*,17,1,15,/,/
CCN1CCN(c2ccc(N3CCN(C(=O)c4ccc(Br)o4)CC3)nn2)CC1,48*,1,-2,1,-5,-2,/
